Records with an inconclusive call do not appear. Activity calls are given as the source filed them.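 How the source made its calls: active means compounds whose fitted half-maximal concentration lies within ten times the top tested dose in every run, with signal falling; inconclusive means runs disagree, or unclear curves such as poor fits; inactive means every run inactive, including rises in signal.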
Tests used:
[1] = QS-driven bacterial bioluminescence blockers – strain BB721, dry powder, set 3, counter-screen for LuxS inhibitor project, dose response (AID 493103); details: Vibrio harveyi BB721 quorum sensing luminescence, 9 h; at 16 µM (top of the series)
Procedure, shortened: (§1)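 Material – V. harveyi BB721 quorum-sensing strain · Amount – bacterial culture diluted to starting OD600 of 0.0005 · Times – bacterial exposure to compounds 9 h at 30 °C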

[2] = system: Vibrio harveyi BB721 quorum sensing luminescence, 9 h; experiment: as above
Procedure, shortened: as §1

In the case of `C[C@H](CO)N1C[C@H](C)[C@H](CN(C)Cc2ccc(C(=O)O)cc2)Oc2ncc(-c3ccc(C(=O)N(C)C)cc3)cc2C1=O`, the activity change, negative = inhibition [1] is reported as 0.806% (inactive).

With `C[C@H](CO)N1C[C@H](C)[C@@H](CN(C)C(=O)Nc2ccc(C(F)(F)F)cc2)Oc2ccc(NC(=O)Nc3ccc4c(c3)OCO4)cc2C1=O` the activity change, negative = inhibition [1] was -10.5% (inactive).

In the case of `C[C@@H]1CCCCO[C@@H](CN(C)C(=O)Nc2cccc3ccccc23)[C@H](C)CN([C@H](C)CO)C(=O)c2cc(NC(=O)CCC(F)(F)F)ccc2O1`, the activity change, negative = inhibition [1] is reported as 2% (inactive).

Molecule `C=Cn1c(C(=O)O)ccc1-c1ccc(Cl)cc1` has an AC50 [2] of 16.2 µM.

In the case of `C[C@@H]1CCCCO[C@@H](CN(C)C(=O)Nc2ccc(C(F)(F)F)cc2)[C@H](C)CN([C@@H](C)CO)C(=O)c2cc(NC(=O)CCC(F)(F)F)ccc2O1`, the activity change, negative = inhibition [1] is reported as 2.01% (inactive).

`O=C1C=C/C(=C/Br)O1` showed an AC50 [2] of 4.47 µM.

For `C[C@@H]1CN([C@H](C)CO)C(=O)c2ccccc2-c2ccccc2CO[C@@H]1CN(C)Cc1ccc(Oc2ccccc2)cc1`, the AC50 [2] was 13.8 µM.

For `Cc1ccc(S(=O)(=O)Nc2ccc3c(c2)CC(=O)N([C@@H](C)CO)C[C@@H](C)[C@H](CN(C)C(=O)Nc2ccc(F)cc2)O3)cc1`, the activity change, negative = inhibition [1] was 3.81% (inactive).

For `C=Cn1c(C(=O)O)ccc1-c1cccs1`, the activity change, negative = inhibition [1] was -7.12% (inactive).

For `C[C@@H]1CCCCO[C@@H](CN(C)Cc2ccncc2)[C@H](C)CN([C@H](C)CO)C(=O)c2cc(NC(=O)C3CCCCC3)ccc2O1`, the activity change, negative = inhibition [1] was -3.87% (inactive).

In the case of `C[C@@H]1CN([C@@H](C)CO)C(=O)Cc2cc(NC(=O)CCCN(C)C)ccc2O[C@H]1CN(C)CC1CCCCC1`, the activity change, negative = inhibition [1] is reported as 13.8% (inactive).

For `O=S(=O)(Nc1ccccn1)c1ccccc1`, the activity change, negative = inhibition [1] was 1.3% (inactive).

For `O=S(=O)(Nc1cccnc1)c1ccc(Oc2ccccc2)cc1`, the AC50 [2] was 1.02 µM.

With `CNC[C@@H]1Oc2ccc(NC(=O)C3CCCCC3)cc2CC(=O)N([C@@H](C)CO)C[C@H]1C` the activity change, negative = inhibition [1] was 1.18% (inactive).

With `C[C@H]1CN([C@@H](C)CO)C(=O)c2cc(NC(=O)Nc3ccc4c(c3)OCO4)ccc2O[C@@H]1CN(C)C(=O)Nc1ccc(C(F)(F)F)cc1` the activity change, negative = inhibition [1] was -0.179% (inactive).

With `C[C@@H]1CN([C@@H](C)CO)C(=O)Cc2cc(NC(=O)CCN3CCOCC3)ccc2O[C@H]1CN(C)C(=O)Nc1ccc(C(F)(F)F)cc1` the activity change, negative = inhibition [1] was 6.93% (inactive).

For `Cc1ccc(S(=O)(=O)Nc2ccc3c(c2)C(=O)N([C@H](C)CO)C[C@H](C)[C@@H](CN(C)Cc2ccc(C(F)(F)F)cc2)O3)cc1`, the activity change, negative = inhibition [1] was -2.52% (inactive).

With `C[C@@H]1CN([C@@H](C)CO)C(=O)Cc2cc(NC(=O)CCN3CCOCC3)ccc2O[C@H]1CN(C)C(=O)Nc1ccc(F)cc1` the activity change, negative = inhibition [1] was 1.22% (inactive).

`C[C@H](CO)N1C[C@H](C)[C@@H](CN(C)Cc2ccc3c(c2)OCO3)Oc2c(NC(=O)NC3CCCCC3)cccc2C1=O` gave an AC50 [2] of 8.89 µM.

In the case of `C[C@@H]1CN([C@H](C)CO)C(=O)c2cccc(NC(=O)Nc3ccc(C(F)(F)F)cc3)c2O[C@@H]1CN(C)C(=O)Nc1ccc(C(F)(F)F)cc1`, the activity change, negative = inhibition [1] is reported as -11.1% (inactive).

For `C[C@@H]1CCCCO[C@@H](CN(C)Cc2ccc(C(=O)O)cc2)[C@H](C)CN([C@H](C)CO)C(=O)c2cc(NC(=O)CCCN(C)C)ccc2O1`, the activity change, negative = inhibition [1] was -5.01% (inactive).

Reference: PubChem BioAssay AID493103 (Broad Institute, 2011)
